Calls of active or inactive are those of the source. The calls are words filed in the database; no cut-off is given here.
Legend:
Cruzipain [1] = biological target: T1, Cruzipain (Trypanosoma cruzi, UniProt P25779); assay: Inhibition of recombinant Trypanosoma cruzi cruzain after 5 mins by spectrofluorimetric analysis
Outline: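 Recombinant cruzain at 4 nM (activated procruzain, anion-exchange purified) in 100 mM sodium acetate pH 5.5, 5 mM DTT, 0.001% Triton X-100. Preincubated 5 min at room temperature with compound in DMSO, then Z-Phe-Arg-AMC 10 μM. Fluorescence rate read at ex 355/em 460 nm; DMSO controls; IC50 by curve fitting.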

[2] = Inhibition of recombinant Trypanosoma brucei rhodesain after 5 mins by spectrofluorimetric analysis
Outline: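 Recombinant rhodesain, 4 nM, preincubated 5 min at room temperature with compound (DMSO) in 100 mM sodium acetate pH 5.5, 5 mM DTT, 0.001% Triton X-100. Reaction started with 10 μM Z-Phe-Arg-AMC; rate of AMC fluorescence increase read at ex 355/em 460 nm. IC50 from curve fitting; DMSO-only wells as positive control.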

[3] = Inhibition of recombinant Trypanosoma brucei cathepsin B after 5 mins by spectrofluorimetric analysis
Outline: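 Recombinant TbCatB at 258 nM in 100 mM sodium acetate pH 5.5, 5 mM DTT, 0.001% Triton X-100, preincubated with compound in DMSO for 5 min at room temperature. Z-Phe-Arg-AMC 10 μM added to start. Rate of fluorescence rise read at ex 355/em 460 nm; DMSO control wells; IC50 from curve fitting.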

Cruzipain [4] = biological target: T1, Cruzipain; assay: Inhibition of Trypanosoma cruzi cruzain after 15 mins; conditions: read-out: IC50
Outline: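 Cruzain at 1.5 nM final in 100 mM acetate pH 5.5, 5 mM DTT, 0.01% Triton X-100; compounds as serial 2-fold dilutions pin-transferred in DMSO. 15 min room-temperature preincubation, then Z-FR-AMC 2 μM final. Kinetic fluorescence read at ex 340/em 450 nm. Percent inhibition from the first 60 s signal change versus no-enzyme and uninhibited controls (48 wells each).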

Trypanosoma cruzi [5] = assay: Antitrypanosomal activity against Trypanosoma cruzi Y trypomastigotes infected in mouse J774 cells at 10 uM after 27 days medium replaced every 48 hrs; type: functional, organism-based
Outline: (§1)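 Irradiated (1000 rad) J774 macrophages plated overnight, infected 2 h with Y strain trypomastigotes, parasites removed, then cultured in RPMI-1640 with compound (n = 3); untreated infected and 10 μM K777 controls per experiment. Medium replaced every 48 h over 27 days; daily phase-contrast microscopy (400×) for free trypomastigotes and host toxicity; cultures kept 14 further days to confirm cure.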

Caspase-6 = Caspase-6 (Homo sapiens, UniProt P55212); assay: Inhibition of human Caspase 6
Outline: (§2)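 Profiling panel run externally as 10-dose, 3-fold serial dilutions of compound. Protease activity followed as a time course of fluorescence increase from a fluorescently labeled peptide substrate. The initial linear slope (signal/min) was analysed.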

Caspase-14 = Caspase-14 (Homo sapiens, UniProt P31944); assay: Inhibition of human Caspase 14; outline: as §2
Pro-cathepsin H = biological target: T2, Pro-cathepsin H (Homo sapiens, UniProt P09668); assay: Inhibition of human Cathepsin H; outline: as §2
T2 sequence (P09668 whole entry): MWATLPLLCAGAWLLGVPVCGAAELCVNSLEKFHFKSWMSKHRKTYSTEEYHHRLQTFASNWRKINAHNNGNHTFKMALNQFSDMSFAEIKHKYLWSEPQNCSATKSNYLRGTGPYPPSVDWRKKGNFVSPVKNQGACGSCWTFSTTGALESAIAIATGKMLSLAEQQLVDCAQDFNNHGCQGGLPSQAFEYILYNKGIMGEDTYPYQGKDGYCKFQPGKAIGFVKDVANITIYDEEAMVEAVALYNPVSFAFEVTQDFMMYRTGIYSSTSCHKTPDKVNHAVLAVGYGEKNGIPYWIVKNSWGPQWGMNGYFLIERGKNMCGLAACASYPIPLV

Cathepsin K = biological target: T3, Cathepsin K (Homo sapiens, UniProt P43235); assay: Inhibition of human Cathepsin K/O2; outline: as §2
T3 sequence (P43235 whole entry): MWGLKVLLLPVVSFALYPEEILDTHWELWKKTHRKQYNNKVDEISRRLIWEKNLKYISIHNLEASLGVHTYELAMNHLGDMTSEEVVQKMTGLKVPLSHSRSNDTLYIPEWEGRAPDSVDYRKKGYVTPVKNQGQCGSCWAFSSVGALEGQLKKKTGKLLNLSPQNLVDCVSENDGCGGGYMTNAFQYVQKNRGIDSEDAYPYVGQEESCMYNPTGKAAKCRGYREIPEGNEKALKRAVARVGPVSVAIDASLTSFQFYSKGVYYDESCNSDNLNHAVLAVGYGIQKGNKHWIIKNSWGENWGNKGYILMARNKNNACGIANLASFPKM

Procathepsin L = Procathepsin L (Homo sapiens, UniProt P07711); assay: Inhibition of human Cathepsin L; outline: as §2
Cathepsin S = Cathepsin S (Homo sapiens, UniProt P25774); assay: Inhibition of human Cathepsin S; outline: as §2
Cathepsin L2 = biological target: T4, Cathepsin L2 (Homo sapiens, UniProt O60911); assay: Inhibition of human Cathepsin V; outline: as §2
T4 sequence (O60911 whole entry): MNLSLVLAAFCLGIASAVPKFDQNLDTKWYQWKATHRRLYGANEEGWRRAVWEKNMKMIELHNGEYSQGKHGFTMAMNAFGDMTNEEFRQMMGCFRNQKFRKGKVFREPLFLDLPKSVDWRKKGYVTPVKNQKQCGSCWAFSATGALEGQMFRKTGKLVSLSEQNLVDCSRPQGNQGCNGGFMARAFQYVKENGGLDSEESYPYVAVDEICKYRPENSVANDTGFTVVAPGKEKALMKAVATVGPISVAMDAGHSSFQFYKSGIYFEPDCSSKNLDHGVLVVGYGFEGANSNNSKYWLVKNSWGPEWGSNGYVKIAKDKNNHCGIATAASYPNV

Papain = biological target: T5, Papain (Carica papaya, UniProt P00784); assay: Inhibition of papaya papain; outline: as §2
T5 sequence (P00784 whole entry): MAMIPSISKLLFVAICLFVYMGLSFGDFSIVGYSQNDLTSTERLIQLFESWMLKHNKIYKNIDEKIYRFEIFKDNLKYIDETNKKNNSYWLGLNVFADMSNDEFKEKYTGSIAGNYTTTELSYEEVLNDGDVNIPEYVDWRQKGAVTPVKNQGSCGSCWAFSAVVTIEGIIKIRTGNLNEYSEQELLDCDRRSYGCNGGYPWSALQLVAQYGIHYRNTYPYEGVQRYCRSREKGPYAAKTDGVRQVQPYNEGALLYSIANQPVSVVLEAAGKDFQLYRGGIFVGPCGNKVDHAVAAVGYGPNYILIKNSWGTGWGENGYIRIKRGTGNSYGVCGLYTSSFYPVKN

Cathepsin Z = Cathepsin Z (Homo sapiens, UniProt Q9UBR2); assay: Inhibition of human Cathepsin X/Z; outline: as §2
[6] = biological target: Tissue-type plasminogen activator (Homo sapiens, UniProt P00750); assay: Inhibition of human tPA; outline: as §2
Mus musculus = species on record: Mus musculus; assay: Toxicity in mouse; type: organism-based; conditions: in vivo
Rattus norvegicus = species on record: Rattus norvegicus; assay: Toxicity in rat; type: organism-based; conditions: in vivo
Canis familiaris = species on record: Canis familiaris; assay: Toxicity in dog; type: organism-based, Canis lupus familiaris; conditions: in vivo
Trypanosoma cruzi [7] = assay: Antitrypanosomal activity against Trypanosoma cruzi Y trypomastigotes infected in mouse J774 cells at 1 uM after 27 days medium replaced every 48 hrs; type: functional, organism-based; outline: as §1
J774 [8] = assay: Cytotoxicity against mouse J774 cells at 10 uM; type: cell-based; conditions: j774, 10 µM
Outline: (§3)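 Irradiated (1000 rad) J774 macrophages plated overnight and infected 2 h with Y strain T. cruzi trypomastigotes. After parasite removal, cultured in RPMI-1640 with compound (n = 3), medium changed every 48 h, for 27 days. Toxicity to host cells (granulation, detachment, death) scored daily by phase-contrast microscopy at 400×.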

Trypanosoma cruzi [9] = assay: Antitrypanosomal activity against Trypanosoma cruzi Y trypomastigotes infected in mouse J774 cells at 5 uM after 27 days medium replaced every 48 hrs; type: functional, organism-based; outline: as §1
J774 [10] = assay: Cytotoxicity against mouse J774 cells at 5 uM; type: cell-based; conditions: j774, 5 µM; outline: as §3

T1 sequence (P25779 whole entry): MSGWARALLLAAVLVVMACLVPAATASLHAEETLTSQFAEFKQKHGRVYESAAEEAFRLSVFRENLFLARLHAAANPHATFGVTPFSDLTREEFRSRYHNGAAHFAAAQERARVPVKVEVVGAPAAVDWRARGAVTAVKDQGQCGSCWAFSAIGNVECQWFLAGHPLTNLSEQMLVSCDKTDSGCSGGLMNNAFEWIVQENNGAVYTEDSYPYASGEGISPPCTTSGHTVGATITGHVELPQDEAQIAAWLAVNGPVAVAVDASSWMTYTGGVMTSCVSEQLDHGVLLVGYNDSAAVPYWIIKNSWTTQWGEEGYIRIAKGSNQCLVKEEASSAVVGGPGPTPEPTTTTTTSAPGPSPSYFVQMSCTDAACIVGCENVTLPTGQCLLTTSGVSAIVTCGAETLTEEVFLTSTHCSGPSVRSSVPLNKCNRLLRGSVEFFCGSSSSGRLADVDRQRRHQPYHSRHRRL
Caspase-6, sequence (P55212 24-179 limits assumed): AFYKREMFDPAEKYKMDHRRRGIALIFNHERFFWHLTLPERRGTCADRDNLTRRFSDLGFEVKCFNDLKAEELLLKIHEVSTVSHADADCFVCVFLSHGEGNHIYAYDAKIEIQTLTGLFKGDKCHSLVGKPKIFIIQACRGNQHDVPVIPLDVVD
Caspase-6, sequence (P55212 194-293 limits assumed): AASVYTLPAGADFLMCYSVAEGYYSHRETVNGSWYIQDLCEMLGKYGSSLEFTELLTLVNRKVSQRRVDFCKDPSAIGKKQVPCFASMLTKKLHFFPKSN
Tissue-type plasminogen activator, sequence (P00750 whole entry): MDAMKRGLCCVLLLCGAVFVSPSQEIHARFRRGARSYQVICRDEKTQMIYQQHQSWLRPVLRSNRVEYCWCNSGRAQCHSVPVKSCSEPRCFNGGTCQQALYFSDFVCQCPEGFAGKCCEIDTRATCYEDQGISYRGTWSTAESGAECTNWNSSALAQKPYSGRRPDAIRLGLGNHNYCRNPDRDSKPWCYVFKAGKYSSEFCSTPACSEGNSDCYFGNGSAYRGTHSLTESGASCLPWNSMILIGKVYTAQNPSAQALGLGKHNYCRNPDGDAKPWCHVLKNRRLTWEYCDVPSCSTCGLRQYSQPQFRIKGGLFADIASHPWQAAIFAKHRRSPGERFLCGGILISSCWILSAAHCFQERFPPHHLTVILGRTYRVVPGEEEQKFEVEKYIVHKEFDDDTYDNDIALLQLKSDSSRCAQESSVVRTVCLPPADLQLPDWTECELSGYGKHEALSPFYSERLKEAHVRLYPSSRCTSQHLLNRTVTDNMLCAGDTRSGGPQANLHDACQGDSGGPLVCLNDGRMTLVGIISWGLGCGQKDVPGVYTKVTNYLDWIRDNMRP
Caspase-14, sequence (P31944 6-146 limits assumed): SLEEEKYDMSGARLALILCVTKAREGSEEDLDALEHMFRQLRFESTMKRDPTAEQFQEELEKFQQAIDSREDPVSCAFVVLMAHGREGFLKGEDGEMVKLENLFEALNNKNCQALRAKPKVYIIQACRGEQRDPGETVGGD
Caspase-14, sequence (P31944 153-242 limits assumed): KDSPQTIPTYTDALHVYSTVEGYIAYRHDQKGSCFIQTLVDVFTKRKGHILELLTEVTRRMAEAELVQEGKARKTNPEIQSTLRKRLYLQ
Cathepsin Z, sequence (Q9UBR2 whole entry): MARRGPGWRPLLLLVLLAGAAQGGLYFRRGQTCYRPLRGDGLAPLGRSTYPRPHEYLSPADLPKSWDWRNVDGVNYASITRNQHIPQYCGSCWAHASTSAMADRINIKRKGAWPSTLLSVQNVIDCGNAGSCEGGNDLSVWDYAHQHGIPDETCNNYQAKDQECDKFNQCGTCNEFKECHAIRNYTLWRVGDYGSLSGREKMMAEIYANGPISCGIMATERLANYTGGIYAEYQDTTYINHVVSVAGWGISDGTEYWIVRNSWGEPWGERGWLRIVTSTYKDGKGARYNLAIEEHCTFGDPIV
Cathepsin S, sequence (P25774 whole entry): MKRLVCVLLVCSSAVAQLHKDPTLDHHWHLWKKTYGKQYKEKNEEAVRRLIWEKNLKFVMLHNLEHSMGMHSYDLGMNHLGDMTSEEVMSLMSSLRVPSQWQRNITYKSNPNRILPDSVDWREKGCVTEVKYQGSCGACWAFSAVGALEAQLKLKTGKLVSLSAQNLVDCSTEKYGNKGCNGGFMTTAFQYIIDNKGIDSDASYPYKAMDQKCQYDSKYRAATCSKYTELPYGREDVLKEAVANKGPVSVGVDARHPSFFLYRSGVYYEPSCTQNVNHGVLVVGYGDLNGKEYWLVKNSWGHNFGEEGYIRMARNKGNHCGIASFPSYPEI
Procathepsin L, sequence (P07711 whole entry): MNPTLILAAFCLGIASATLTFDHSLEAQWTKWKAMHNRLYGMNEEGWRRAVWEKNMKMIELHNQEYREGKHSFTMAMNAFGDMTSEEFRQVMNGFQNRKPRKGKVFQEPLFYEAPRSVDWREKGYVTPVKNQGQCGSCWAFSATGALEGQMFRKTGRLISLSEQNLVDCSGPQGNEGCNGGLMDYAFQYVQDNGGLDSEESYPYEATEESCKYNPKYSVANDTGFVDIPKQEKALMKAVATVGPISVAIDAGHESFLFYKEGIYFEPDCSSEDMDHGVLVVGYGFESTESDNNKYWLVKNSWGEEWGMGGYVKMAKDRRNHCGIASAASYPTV

Row | Compound | IC50 (Cruzipain [1]) [nM] | IC50 [2] [nM] | IC50 [3] [nM] | IC50 (Cruzipain [4]) [nM] | also measured
1 | CCOc1nc(C#N)nc(N2CCCCC2)n1 | 90 | 300 | > 1000 |  | 
2 | N#Cc1nc(NCCCCO)nc(Nc2ccccc2)n1 |  |  |  | 890 | 
3 | CC(C)Nc1nc(C#N)nc(Nc2ccccc2)n1 |  |  |  | 890 | 
4 | CCn1cnc2c(Nc3cccc(Cl)c3)nc(C#N)nc21 | 0.4 | 10 | > 100000 | 18 | Activity (Trypanosoma cruzi [5]): inactive
5 | N#Cc1nc(Nc2cccc(Cl)c2)nc(NC2CCCC2)n1 | 2 | 6 | > 100000 | 79 | IC50 (Caspase-6): 5130 nM; IC50 (Caspase-14): 14100 nM; IC50 (Pro-cathepsin H): 14500 nM; IC50 (Cathepsin K): 17.4 nM; IC50 (Procathepsin L): 309 nM; IC50 (Cathepsin S): 6460 nM; IC50 (Cathepsin L2): 832 nM; IC50 (Papain): 513 nM; IC50 (Cathepsin Z): 6460 nM; IC50 [6]: 851 nM; Activity (Mus musculus): Non-toxic; Activity (Rattus norvegicus): Non-toxic; Activity (Canis familiaris): Non-toxic; Activity (Trypanosoma cruzi [7]): inactive; Activity (J774 [8]): Toxic; Activity (Trypanosoma cruzi [9]): inactive
6 | N#Cc1nc(Nc2cccc([N+](=O)[O-])c2)nc(NC2CCCC2)n1 | 1 | 8 | > 1000 | 63 | 
7 | CC(C)CNc1nc(C#N)nc(Nc2ccccc2)n1 |  |  |  | 890 | 
8 | N#Cc1nc(Nc2ccc(F)cc2)nc(NC2CCCC2)n1 | 30 | 40 | > 1000 | 126 | 
9 | CNc1nc(C#N)nc(Nc2ccccc2)n1 |  |  |  | 1260 | 
10 | N#Cc1nc(NC2CCCC2)c2ncn(-c3cc(F)cc(F)c3)c2n1 |  |  |  | 316 | 
11 | N#Cc1nc(NCC(F)F)c2ncn(-c3cccc(Cl)c3)c2n1 |  |  |  | 71 | 
12 | N#Cc1nc(NCC2CC2)nc(Nc2ccccc2)n1 |  |  |  | 890 | 
13 | N#Cc1nc(Nc2cccc(Br)c2)nc(NC2CCCC2)n1 | 2 | 6 | > 100000 | 100 | Activity (J774 [10]): Toxic; Activity (Trypanosoma cruzi [7]): inactive; Activity (J774 [8]): Toxic
14 | N#Cc1nc(Nc2cc(Cl)cc(Cl)c2)nc(NC2CCCC2)n1 | 10 | 30 | > 10000 | 398 | Activity (Trypanosoma cruzi [7]): inactive; Activity (J774 [8]): Toxic; Activity (Trypanosoma cruzi [9]): inactive
15 | N#Cc1nc(Nc2ccccc2)nc(NC2CCCC2)n1 |  |  |  | 710 | 
